Source: ChEMBL document CHEMBL1149678, “Synthesis and structure-activity relationship of RXR antagonists based on the diazepinylbenzoic acid structure” (Bioorg Med Chem Lett, 2007)

Legend:
[1] = target: T1, Retinoic acid receptor RXR-alpha (Homo sapiens, UniProt P19793); experiment: Antagonist activity at human RXRalpha expressed in […] cells assessed as inhibition of LG-100268-induced transactivation; type: functional, cell-based, HEK293
T1 sequence (P19793 whole entry): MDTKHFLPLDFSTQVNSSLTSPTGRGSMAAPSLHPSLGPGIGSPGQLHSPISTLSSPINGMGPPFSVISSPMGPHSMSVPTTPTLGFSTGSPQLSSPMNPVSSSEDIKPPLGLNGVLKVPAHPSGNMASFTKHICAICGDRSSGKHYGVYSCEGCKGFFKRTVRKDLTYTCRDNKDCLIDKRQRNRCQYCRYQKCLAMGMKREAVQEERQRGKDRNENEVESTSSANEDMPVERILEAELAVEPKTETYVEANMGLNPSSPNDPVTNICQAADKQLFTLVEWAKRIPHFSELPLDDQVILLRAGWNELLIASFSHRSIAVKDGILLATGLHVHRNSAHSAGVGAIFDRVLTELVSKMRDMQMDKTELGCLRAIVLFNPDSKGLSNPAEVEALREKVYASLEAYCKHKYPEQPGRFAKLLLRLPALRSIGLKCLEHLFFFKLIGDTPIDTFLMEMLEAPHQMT

[2] = target: T1, Retinoic acid receptor RXR-alpha; experiment: Antagonist activity at human RXRalpha expressed in […] cells assessed as inhibition of 9-cis-retinoic acid-induced transactivation; type: functional, cell-based, HEK293
[3] = Plasma clearance in rat at 1 mg/kg, iv; type: ADME, organism-based; design: dose 1 mg/kg, route intravenous
Method in brief: (§1)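 Rats given the compound as a 1 mg/kg intravenous bolus or 3 mg/kg perorally as a suspension. Blood was sampled at various time points up to 24 h, and parent compound levels were measured by LC/MS. Clearance, terminal half-life and steady-state volume of distribution come from the iv profile, Cmax and tmax from the po profile, and bioavailability from comparing iv and po dosing.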

[4] = Terminal elimination half life in rat at 1 mg/kg, iv; type: ADME, organism-based; design: dose 1 mg/kg, route intravenous; settings: in vivo; method in brief: as §1
[5] = Volume of distribution at steady state in rat at 1 mg/kg, iv; type: ADME, organism-based; design: dose 1 mg/kg, route intravenous; settings: in vivo, read-out: Vdss; method in brief: as §1
[6] = Tmax in rat at 3 mg/kg, po; type: ADME, organism-based; design: dose 3 mg/kg, route oral; settings: in vivo; method in brief: as §1
[7] = Cmax in rat at 3 mg/kg, po; type: ADME, organism-based; design: dose 3 mg/kg, route oral; settings: in vivo; method in brief: as §1
[8] = Bioavailability in rat at 1 mg/kg, iv and 3 mg/kg, po; type: ADME, organism-based; settings: in vivo; method in brief: as §1

SMILES | IC50 [1] [µM] | IC50 [2] [µM] | further results
CN1c2ccc(NS(=O)(=O)c3ccccc3F)cc2N=C(c2ccc(C(=O)O)cc2)c2cc3c(cc21)C(C)(C)CCC3(C)C | 4.4 | 2.3 | 
CCCS(=O)(=O)Nc1ccc2c(c1)N=C(c1ccc(C(=O)O)cc1)c1cc3c(cc1N2CC)C(C)(C)CCC3(C)C | 0.57 | 0.34 | 
CCCCS(=O)(=O)Nc1ccc2c(c1)N=C(c1ccc(C(=O)O)cc1)c1cc3c(cc1N2CCC)C(C)(C)CCC3(C)C | 0.85 | 0.14 | 
CC(C)C(=O)Nc1ccc2c(c1)N=C(c1ccc(C(=O)O)cc1)c1cc3c(cc1N2C)C(C)(C)CCC3(C)C | 5.6 | 1.9 | 
CCCCS(=O)(=O)Nc1ccc2c(c1)N=C(c1ccc(C(=O)O)cc1)c1cc3c(cc1N2C)C(C)(C)CCC3(C)C | 0.91 | 0.37 | 
CCCN1c2ccc(NS(=O)(=O)c3ccc(F)cc3)cc2N=C(c2ccc(C(=O)O)cc2)c2cc3c(cc21)C(C)(C)CCC3(C)C | 0.81 | 0.13 | 
CCN1c2ccc(NS(=O)(=O)c3ccc(F)cc3)cc2N=C(c2ccc(C(=O)O)cc2)c2cc3c(cc21)C(C)(C)CCC3(C)C | 0.42 | 0.22 | 
COc1ccc(S(=O)(=O)Nc2ccc3c(c2)N=C(c2ccc(C(=O)O)cc2)c2cc4c(cc2N3C)C(C)(C)CCC4(C)C)cc1 | 2.5 | 0.47 | 
CCNC(=O)Nc1ccc2c(c1)N=C(c1ccc(C(=O)O)cc1)c1cc3c(cc1N2C)C(C)(C)CCC3(C)C | 7.4 | 7.3 | 
CN1c2ccc(NC(=O)Cc3ccccc3)cc2N=C(c2ccc(C(=O)O)cc2)c2cc3c(cc21)C(C)(C)CCC3(C)C | 2.5 | 0.97 | 
CN1c2ccc(NS(=O)(=O)c3ccc(F)cc3)cc2N=C(c2ccc(C(=O)O)cc2)c2cc3c(cc21)C(C)(C)CCC3(C)C | 1.7 | 0.19 | 
CCCN1c2ccc(NS(=O)(=O)c3cccc(C(F)(F)F)c3)cc2N=C(c2ccc(C(=O)O)cc2)c2cc3c(cc21)C(C)(C)CCC3(C)C | 0.19 | 0.076 | clearance [3]: 6.67 mL/min/kg; half-life [4]: 1.8 h; Vd [5]: 1.1 L/kg; Tmax [6]: 4 h; Cmax [7]: 519 nM; bioavailability [8]: 21%
CCCNC(=O)Nc1ccc2c(c1)N=C(c1ccc(C(=O)O)cc1)c1cc3c(cc1N2C)C(C)(C)CCC3(C)C | 5.2 | 6.2 | 
CN1c2ccc(NS(=O)(=O)c3cc(C(F)(F)F)cc(C(F)(F)F)c3)cc2N=C(c2ccc(C(=O)O)cc2)c2cc3c(cc21)C(C)(C)CCC3(C)C | 4.1 | 1.2 | 
CN1c2ccc(NS(=O)(=O)c3cccc4ccccc34)cc2N=C(c2ccc(C(=O)O)cc2)c2cc3c(cc21)C(C)(C)CCC3(C)C | 3.4 | 0.85 | 
CN1c2ccc(NC(=O)C34CC5CC(CC(C5)C3)C4)cc2N=C(c2ccc(C(=O)O)cc2)c2cc3c(cc21)C(C)(C)CCC3(C)C | 7.2 | 2.9 | 
CN1c2ccc(NC(=O)c3ccc(F)cc3)cc2N=C(c2ccc(C(=O)O)cc2)c2cc3c(cc21)C(C)(C)CCC3(C)C | 1.6 | 1.7 | 
CNc1ccc2c(c1)N=C(c1ccc(C(=O)O)cc1)c1cc3c(cc1N2C)C(C)(C)CCC3(C)C | > 100 | > 10 | 
CN1c2ccc(NS(C)(=O)=O)cc2N=C(c2ccc(C(=O)O)cc2)c2cc3c(cc21)C(C)(C)CCC3(C)C | 4.4 | 2.4 | 
CCCC(=O)Nc1ccc2c(c1)N=C(c1ccc(C(=O)O)cc1)c1cc3c(cc1N2C)C(C)(C)CCC3(C)C | 3.9 | 1.8 | 
CN1c2ccc(NC(=O)c3ccccc3)cc2N=C(c2ccc(C(=O)O)cc2)c2cc3c(cc21)C(C)(C)CCC3(C)C | 2 | 0.9 | 
CN1c2ccc(NCc3ccccc3)cc2N=C(c2ccc(C(=O)O)cc2)c2cc3c(cc21)C(C)(C)CCC3(C)C | > 100 | > 10 | 
CCCCNc1ccc2c(c1)N=C(c1ccc(C(=O)O)cc1)c1cc3c(cc1N2C)C(C)(C)CCC3(C)C | > 100 | > 10 | 
Cc1ccc(S(=O)(=O)Nc2ccc3c(c2)N=C(c2ccc(C(=O)O)cc2)c2cc4c(cc2N3C)C(C)(C)CCC4(C)C)cc1 | 2.5 | 0.43 | 

SMILES | IC50 [1] [µM] | IC50 [2] [µM] | further results
CN1c2ccc(NS(=O)(=O)c3ccccc3)cc2N=C(c2ccc(C(=O)O)cc2)c2cc3c(cc21)C(C)(C)CCC3(C)C | 1.4 | 0.51 | 
CN1c2ccc(NS(=O)(=O)Cc3ccccc3)cc2N=C(c2ccc(C(=O)O)cc2)c2cc3c(cc21)C(C)(C)CCC3(C)C | 5.2 | 1 | 
CNC(=O)Nc1ccc2c(c1)N=C(c1ccc(C(=O)O)cc1)c1cc3c(cc1N2C)C(C)(C)CCC3(C)C | 14 | 15 | 
CCCCNC(=O)Nc1ccc2c(c1)N=C(c1ccc(C(=O)O)cc1)c1cc3c(cc1N2C)C(C)(C)CCC3(C)C | 3.4 | 3.3 | 
CCCCS(=O)(=O)Nc1ccc2c(c1)N=C(c1ccc(C(=O)O)cc1)c1cc3c(cc1N2CC)C(C)(C)CCC3(C)C | 0.32 | 0.2 | 
CN1c2ccc(NS(=O)(=O)c3cccc(F)c3)cc2N=C(c2ccc(C(=O)O)cc2)c2cc3c(cc21)C(C)(C)CCC3(C)C | 2.3 | 1.2 | 
CN1c2ccc(NS(=O)(=O)c3ccccc3C(F)(F)F)cc2N=C(c2ccc(C(=O)O)cc2)c2cc3c(cc21)C(C)(C)CCC3(C)C | 2.6 | 1.4 | 
CN1c2ccc(NC(=O)Cc3ccc(F)cc3)cc2N=C(c2ccc(C(=O)O)cc2)c2cc3c(cc21)C(C)(C)CCC3(C)C | 1.3 | 0.88 | 
CN1c2ccc(NS(=O)(=O)/C=C/c3ccccc3)cc2N=C(c2ccc(C(=O)O)cc2)c2cc3c(cc21)C(C)(C)CCC3(C)C | 2.9 | 0.4 | 
CCN1c2ccc(NS(=O)(=O)c3cccc(C(F)(F)F)c3)cc2N=C(c2ccc(C(=O)O)cc2)c2cc3c(cc21)C(C)(C)CCC3(C)C | 0.16 | 0.095 | clearance [3]: 8.33 mL/min/kg; half-life [4]: 2.1 h; Vd [5]: 1.2 L/kg; Tmax [6]: 4.7 h; Cmax [7]: 468 nM; bioavailability [8]: 36%
CCC(=O)Nc1ccc2c(c1)N=C(c1ccc(C(=O)O)cc1)c1cc3c(cc1N2C)C(C)(C)CCC3(C)C | 7.1 | 2.2 | 
CN1c2ccc(NC(=O)/C=C/c3ccccc3)cc2N=C(c2ccc(C(=O)O)cc2)c2cc3c(cc21)C(C)(C)CCC3(C)C | 5.2 | 1.5 | 
CCCN1c2ccc(NS(=O)(=O)CCC)cc2N=C(c2ccc(C(=O)O)cc2)c2cc3c(cc21)C(C)(C)CCC3(C)C | 0.84 | 0.55 | 
CN1c2ccc(NS(=O)(=O)c3cccc(C(F)(F)F)c3)cc2N=C(c2ccc(C(=O)O)cc2)c2cc3c(cc21)C(C)(C)CCC3(C)C | 1.5 | 0.48 | 
CN1c2ccc(NC(=O)c3cccc(C(F)(F)F)c3)cc2N=C(c2ccc(C(=O)O)cc2)c2cc3c(cc21)C(C)(C)CCC3(C)C | 4.1 | 4.2 | 
CCS(=O)(=O)Nc1ccc2c(c1)N=C(c1ccc(C(=O)O)cc1)c1cc3c(cc1N2C)C(C)(C)CCC3(C)C | 4.9 | 0.84 | 
CN1c2ccc(NS(=O)(=O)c3ccc(-c4ccccc4)cc3)cc2N=C(c2ccc(C(=O)O)cc2)c2cc3c(cc21)C(C)(C)CCC3(C)C | 6.2 | 1.3 | 
CCCN1c2ccc(NC(=O)Cc3ccc(F)cc3)cc2N=C(c2ccc(C(=O)O)cc2)c2cc3c(cc21)C(C)(C)CCC3(C)C | 3.9 | 3.1 | 
CCN1c2ccc(NC(=O)Cc3ccc(F)cc3)cc2N=C(c2ccc(C(=O)O)cc2)c2cc3c(cc21)C(C)(C)CCC3(C)C | 1.2 | 0.72 | 
CN1c2ccc(NC(=O)NCc3ccccc3)cc2N=C(c2ccc(C(=O)O)cc2)c2cc3c(cc21)C(C)(C)CCC3(C)C | 2.5 | 2.8 | 
CN1c2ccc(NS(=O)(=O)c3ccc(C(F)(F)F)cc3)cc2N=C(c2ccc(C(=O)O)cc2)c2cc3c(cc21)C(C)(C)CCC3(C)C | 2.2 | 1.1 | 
CCCS(=O)(=O)Nc1ccc2c(c1)N=C(c1ccc(C(=O)O)cc1)c1cc3c(cc1N2C)C(C)(C)CCC3(C)C | 2.1 | 0.25 | 
CN1c2ccc(NC(=O)C3CCCCC3)cc2N=C(c2ccc(C(=O)O)cc2)c2cc3c(cc21)C(C)(C)CCC3(C)C | 4.5 | 1.5 | 
